Assay results reported in ChEMBL document CHEMBL4513216, “Probing the Open Global Health Chemical Diversity Library for Multistage-Active Starting Points for Next-Generation Antimalarials” (ACS Infect Dis, 2020).

Assay: Toxicity liver stage against HepG2, at 10uM
Type: cell-based
Set-up: test concentration 10 uM, cell line HepG2-A16-CD81EGFP
Conditions: human, HepG2-A16-CD81EGFP cells; read-out: INHIBITION
Outline: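 Uninfected HepG2-A16-CD81EGFP cells, 3 × 10^3 per well, 1536-well, plated on prespotted compound at 10 μM final, parasite-free screening media added to match infected plates; puromycin 10 μM positive, DMSO 0.5% negative; run in parallel with 48 h PbLuc assay at 37 °C, 5% CO2; viability by CellTiter-Glo luminescence, normalized to controls.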

| SMILES | cytotoxicity at 10 µM [%] |
| --- | --- |
| CC(NC(=O)NCCCN1CCCCCC1)c1nncn1C (stereo unspecified) | -7.1 |
| Cc1c(NC(=O)NCC(C)N2CCOCC2)cccc1OC(F)F (stereo unspecified) | -2.88 |
| CC(C)C1CN(C(=O)c2ccccc2)CCS1 (stereo unspecified) | 1.62 |
| CC(C)CC(C#N)NC(=O)COC1CCCCC1 (stereo unspecified) | 5.42 |
| O=C(NCCc1nncn1C1CC1)c1cnn(Cc2ccccc2)c1 | -2.36 |
| Cc1cc(NC2CCc3nc(C)nn3C2)n2ncnc2n1 (stereo unspecified) | -6.29 |
| O=C(NCc1csc(Br)c1)N1CCC(O)CC1 | -11.8 |
| Cc1nc(-c2cccc(C(=O)N(C)CC(C)O)c2)cs1 (stereo unspecified) | 2.68 |
| COC1CCCN(Cc2nc(Cc3ccccc3F)no2)C1 (stereo unspecified) | -4.23 |
| Cc1ccc(OCc2occc2C(=O)N2C[C@@H]3C(CN(C)C)[C@@H]3C2)cc1 (stereo partly specified) | -1 |
| CCS(=O)(=O)N1CCC(c2cc3n(n2)[C@@H](C(F)(F)F)C[C@@H](C)N3)CC1 | 0.436 |
| Cn1nc(CNC(=O)C2CCC2)cc1C1CC1 | -4.31 |
| Cc1cnc(C(=O)N2CCCN(c3nc(C)cs3)CC2)cn1 | -8.81 |
| Cn1cc(-c2csc(CN3CCOCC3)n2)cn1 | -11.4 |
| CC(C)c1cnc(CN(C)C2CCN(CCc3ccccn3)C2)o1 (stereo unspecified) | 2.37 |
| O=C(CS(=O)(=O)c1ccc(Cl)cc1)NC1CCCc2ccccc21 (stereo unspecified) | 1.03 |
| Cc1cc2nc(CO[C@H]3CN(C4CCCCC4)C[C@H]3F)[nH]c2cc1C | -17.5 |
| Cc1ccc(C)c2c(O)cc(CN3CCNC(=O)C3C)nc12 (stereo unspecified) | -1.66 |
| O=C(O)C1(Cc2ccc(Cl)cc2)CCN(c2ncccc2F)CC1 | -1.29 |
| NC(=O)C1CCN(C(=O)NC(Cc2ccccc2)C(F)(F)F)CC1 (stereo unspecified) | -7.72 |
| CC1c2cc(F)ccc2CCN1CCS(=O)(=O)C(C)C (stereo unspecified) | 2.72 |
| CCC(CO)N(Cc1ccccn1)C(=O)c1ccc2c(c1)CCO2 (stereo unspecified) | -14.2 |
| Cc1ccc(CNC(c2cccc(F)c2)c2nccn2C)o1 (stereo unspecified) | 5.48 |

| SMILES | cytotoxicity at 10 µM [%] |
| --- | --- |
| CC(C)(C)OC(=O)N1CCCN1C(=O)c1cccc2cc[nH]c12 | 2.84 |
| O=C1[C@H]2CN(Cc3cccs3)C[C@H]2CN1c1ccsc1 | -79 |
| CN1CCOC(CNCc2coc(-c3ccccc3Cl)n2)C1 (stereo unspecified) | -14.1 |
| Cc1cc(CN(CCCO)c2ccccc2)on1 | -4.91 |
| CCN(CC)S(=O)(=O)NC1CCN(c2ccc(OC)cc2)CC1 | 3.38 |
| COCCN(C)C(C(=O)O)c1cc(Cl)ccc1OC (stereo unspecified) | -6.92 |
| Nc1ccnc(N2CCCC(CCc3ccccc3)(C(=O)O)C2)n1 (stereo unspecified) | 3.33 |
| COCCn1ccc(=O)c(OCC(=O)Nc2ccccc2)c1C | 3.72 |
| CCS(=O)(=O)NC(C(=O)NC)c1ccc(F)c(F)c1 (stereo unspecified) | -9.06 |
| Cc1ncc(CNCC2CCCN2c2cccnn2)s1 (stereo unspecified) | 1.97 |
| Cc1ccc2nc(-c3nc4c([nH]3)CC(C)(C)CNC4=O)cn2c1 | 5.31 |
| CN(C(=O)Cn1nc(-c2ccc(F)cc2)oc1=O)C1CCS(=O)(=O)C1 (stereo unspecified) | 10.7 |
| Cc1c(Cl)c(C(F)(F)F)nn1C(C)C(=O)NN1CCN(C)CC1 (stereo unspecified) | -7.85 |
| O=C(c1nc2c(o1)CN(CC1CCC1)C2)N1CCCC1 | -131 |
| Cc1ncc(C(=O)N2CC(C(=O)N3CCCCCC3)C2)c(C)n1 | 6.39 |
| CC(C)CNc1c(NCc2ccco2)c(=O)c1=O | -10.6 |
| COc1ccccc1C1CNC(=O)c2nc(-c3nccn3C)[nH]c2C1 (stereo unspecified) | 4.2 |
| Cc1c(S(=O)(=O)NCC(C)C)cnn1C | 4.54 |
| Fc1cnc(N2CCOCC3(CCCN(c4cnccn4)C3)C2)nc1 (stereo unspecified) | 10.6 |
| COCC(O)CNC(=O)Nc1c(F)cc(F)cc1-c1ccccc1 (stereo unspecified) | -4.17 |
| O=C(O)[C@]12CCCN(Cc3ccncc3)C[C@H]1CN(c1ncccn1)C2 | 2.59 |
| CC(C)C(=O)N1CCCC2(CCCN2Cc2cccnc2)C1 (stereo unspecified) | 5.22 |
| CCOc1cccc(CNC(C)c2ccc(-n3ccnc3)cc2)c1O (stereo unspecified) | -38.3 |
